From PubChem
KCNQ1 inh: blocks the human KCNQ1 potassium channel | P51787 | CHO-K1 KCNQ1, FluxOR thallium flux fluorescence; active compounds read high | B-score at 10 µM | 1.3% of 310,000 active | AID 2642;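 active means compounds whose thallium flux B-score, printed positive for inhibition, exceeds three library SD while starting fluorescence stays within three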;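 further: channel opened by potassium depolarization with thallium stimulus after 20 min compound exposure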
KCNK9 block: inhibitors of human KCNK9 two-pore domain potassium channel. HEK293 KCNK9, FluxOR thallium flux fluorescence; active compounds read low. B-score at 10 µM. 1.2% of 310,000 active;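 active means ratio B-score over 3 SD below the library mean, with starting fluorescence within 5 SD of its mean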;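 further: negative B-score means less thallium flux so channel inhibition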
Kir21 block: blocks the mouse Kir2.1 inward-rectifier potassium channel | B-score at 10 µM | AID 1672 | HEK293-Kir2.1, FluxOR thallium flux fluorescence; active compounds read low | P35561 | 0.85% of 310,000 active;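 active means fluorescence ratio B-score at or below minus 3 SD of library scores, with starting-brightness B-score within 2 SD, cut at about -4.2 in these data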;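 further: channel flux triggered by added potassium and thallium sulfate stimulus; B-score of peak minus minimum fluorescence over baseline after thallium stimulus; more negative B-score means stronger Kir2.1 block with less thallium influx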
Target sequence (P35561 whole entry, looked up): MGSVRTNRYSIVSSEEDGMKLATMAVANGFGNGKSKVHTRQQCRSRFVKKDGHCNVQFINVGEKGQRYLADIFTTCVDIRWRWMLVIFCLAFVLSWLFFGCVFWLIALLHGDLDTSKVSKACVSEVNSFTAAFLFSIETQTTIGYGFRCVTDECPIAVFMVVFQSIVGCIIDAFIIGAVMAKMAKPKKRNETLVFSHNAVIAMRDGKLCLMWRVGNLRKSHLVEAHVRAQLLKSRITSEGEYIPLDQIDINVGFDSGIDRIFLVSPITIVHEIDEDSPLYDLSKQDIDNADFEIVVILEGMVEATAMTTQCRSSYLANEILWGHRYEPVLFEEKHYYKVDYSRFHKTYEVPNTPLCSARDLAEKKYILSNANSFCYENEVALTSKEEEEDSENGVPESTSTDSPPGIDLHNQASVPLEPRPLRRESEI
KCNQ1 act: potentiates or activates the human KCNQ1 potassium channel; CHO-K1 KCNQ1, thallium flux FluxOR fluorescence; active compounds read high; P51787; 0.35% of 310,000 active; B-score at 10 µM;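 active means fluorescence ratio B-score, a plate-corrected score, at least three library SD, with initial intensity B-score within 5 SD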
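Assay system: stable KCNQ1 CHO-K1 line; medium: assay buffer, equal DMSO in all wells; timing: 90 min dye loading and 20 min compound exposure, both at room temperature; technique: kinetic FluxOR thallium fluorescence, 10-s 1-Hz baseline, 110-s post-stimulus read; read-out basis: B score of baseline-normalized fluorescence ratio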
hERG protect: compounds protecting human hERG from proarrhythmic drug block | Q12809 | CHO-hERG, FluxOR thallium flux, dofetilide IC70 present | activation (rescue from dofetilide block), less the hit threshold, % at 10 µM | 0.51% of 310,000 active | AID 1511;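 active means activation above the mean of controls blocked by dofetilide plus 5 SD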;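 further: thallium influx through hERG after potassium depolarization seen as dye fluorescence rise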
KCNK3 block: human KCNK3 channel inhibition, primary screen. O14649. 0.84% of 340,000 active. AID 602410. CHO-KCNK3 thallium flux, FluxOR fluorescence; active compounds read low. B-score at 10 µM;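 active means B-score under library mean minus 4 SD, starting fluorescence ratio at most library mean plus 5 SD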;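 further: more negative B-score means stronger inhibition of thallium flux through KCNK3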
KCNK9 block conf: confirmation of human KCNK9 potassium channel inhibitors; HEK293 KCNK9 cells, FluxOR thallium flux fluorescence; inhibition, % at 10 µM; shares compounds with KCNK9 block; 43% of 4,900 active;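 active means thallium signal inhibited by more than 5 SD of the compound-free buffer control wells, on both duplicate plates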
Kir21 sel: tests whether KCNK9 modulators also affect mouse Kir2.1; shares compounds with KCNK9 block; Kir2.1 cells, FluxOR thallium flux fluorescence; inhibition, % at 10 µM; 4% of 4,900 active; AID 492993;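 active means thallium signal drop more than 5 SD beyond the mean of the no-compound control wells, seen in both duplicate plates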;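 further: signal is fluorescence rise after thallium addition divided by baseline fluorescence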
KCNK9 uninduced: second check of KCNK9 modulator effects in non-induced HEK293 cells; 40% of 4,900 active; FluxOR thallium flux; inhibition, % at 10 µM; shares compounds with KCNK9 block; AID 492997;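 active means thallium signal drop beyond 5 SD of the untreated control mean, on both duplicate plates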
KCNK3 inh conf: human KCNK3 channel inhibition, confirmation assay; shares compounds with KCNK3 block; CHO-KCNK3 thallium flux, FluxOR fluorescence; 0% buffer, 100% carvedilol maximal block; ratio percent of control, % at 10 µM; 99% of 2,400 active; AID 651638;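 active means ratio percent of control, averaged over triplicates, above buffer control mean plus 5 SD, cut at about 64% in these data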;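 further: ratio is the fluorescence rise from min to max over baseline after thallium stimulus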
KCNK3 uninduced: counter-screen for KCNK3 inhibitors: effect in non-induced cells | thallium flux ratio (lower = more inhibition) at 10 µM | shares compounds with KCNK3 block | non-induced KCNK3 parental cells, FluxOR thallium flux; active compounds read low | 40% of 2,400 active | AID 651747;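 active means thallium flux ratio, averaged over three wells, more than 5 SD below the buffer control mean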;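 further: host cells are CHO cells without KCNK3 induction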
Numbers stand for hits. Compounds with a hit are over-represented: about 3.7% of the library has one in this group of screens.

COc1cc(/C=C2\C(=N)N3N=C(S(C)(=O)=O)SC3=NC2=O)ccc1OCCOc1ccc(C)cc1 was read as KCNQ1 inh 10, KCNK9 block inactive, Kir21 block inactive, KCNQ1 act inactive, hERG protect inactive, KCNK3 block -9.06, KCNK9 block conf inactive, Kir21 sel inactive, KCNK9 uninduced inactive, KCNK3 inh conf 75.3 and KCNK3 uninduced 0.158.
CCOC(=O)c1ccc2c(c1)nc(COc1ccc3ccccc3c1)n2CC was read as KCNQ1 inh inactive, KCNK9 block -13, Kir21 block inactive, KCNQ1 act inactive, hERG protect inactive, KCNK3 block -10, KCNK9 block conf 59%, Kir21 sel inactive, KCNK9 uninduced 44%, KCNK3 inh conf 125 and KCNK3 uninduced 0.13.
`S=C(NCCc1ccccc1)Nc1ccc(Cl)cc1` gave KCNQ1 inh inactive, KCNK9 block inactive, Kir21 block inactive, KCNQ1 act inactive, hERG protect inactive and KCNK3 block inactive.
Screening CCCN(CC(=O)Nc1ccccc1OC)C(=O)Cn1c(=O)oc2ccccc21 returned KCNK3 block inactive.
CCN(CC)C(=O)Oc1cc2c(-c3cc4cccc(OC)c4o3)cc(=O)oc2cc1C was read as KCNQ1 inh inactive, KCNK9 block -20.7, Kir21 block inactive, KCNQ1 act inactive, hERG protect inactive, KCNK3 block -13.9, KCNK9 block conf 77.0%, Kir21 sel inactive, KCNK9 uninduced inactive, KCNK3 inh conf 101.3 and KCNK3 uninduced inactive.
Screening C#CCOc1ccc(C2C(C#N)=C(N)Oc3cc(O)ccc32)cc1 (stereo not given) returned KCNQ1 inh inactive, KCNK9 block inactive, Kir21 block inactive, KCNQ1 act inactive, hERG protect inactive, KCNK3 block -9.5, KCNK3 inh conf 95 and KCNK3 uninduced inactive.
COCc1c(C(=O)N2CCc3ccccc32)oc2ccccc12 was read as KCNQ1 inh inactive, KCNK9 block inactive, Kir21 block inactive, KCNQ1 act inactive, hERG protect inactive, KCNK3 block -10.6, KCNK3 inh conf 86.3 and KCNK3 uninduced inactive.
Cc1ccc(S(=O)(=O)Nc2ccc(N(C)S(=O)(=O)c3ccc(C)cc3)cc2)cc1 was read as KCNQ1 inh inactive, KCNK9 block -7, Kir21 block inactive, KCNQ1 act inactive, hERG protect inactive, KCNK3 block inactive, KCNK3 inh conf 86 and KCNK3 uninduced inactive.
`COc1ccc(Cn2c(C(C)C)nc3sc4ccccc4c(=O)c3c2=O)cc1` gave KCNQ1 inh inactive, KCNK9 block inactive, Kir21 block inactive, KCNQ1 act inactive, hERG protect inactive and KCNK3 block inactive.
Screening CCOC(=O)c1c(C)c(C(=O)N2CCN(c3cccc(Cl)c3)CC2)c(C)n1C returned KCNQ1 inh inactive, KCNK9 block inactive, Kir21 block inactive, KCNQ1 act inactive, hERG protect inactive, KCNK3 block inactive, KCNK9 block conf inactive, Kir21 sel inactive and KCNK9 uninduced inactive.
`Cc1ccc(Nc2nc(CSc3nnnn3-c3ccccc3)cs2)cc1` gave KCNQ1 inh inactive, KCNK9 block -11, Kir21 block inactive, KCNQ1 act inactive, hERG protect inactive, KCNK3 block inactive, KCNK9 block conf 47%, Kir21 sel inactive, KCNK9 uninduced 35%, KCNK3 inh conf 100 and KCNK3 uninduced inactive.
O=C(COC(=O)c1ccc(Br)o1)c1ccc(S(=O)(=O)N2CCCCC2)cc1 was read as KCNK3 block inactive.
Screening O=Cc1c(OCc2ccccc2)ccc2ccccc12 returned KCNQ1 inh inactive, KCNK9 block -16.9, Kir21 block inactive, KCNQ1 act inactive, hERG protect inactive, KCNK3 block -10.8, KCNK9 block conf 63.5%, Kir21 sel inactive, KCNK9 uninduced 49.5%, KCNK3 inh conf 112.7 and KCNK3 uninduced 0.153.
For Cc1ccc(CC2C(=O)N(c3cc(C)ccc3C)C(=O)C2C)cc1 (stereo not given) the results were KCNQ1 inh inactive, KCNK9 block inactive, Kir21 block inactive, KCNQ1 act inactive, hERG protect inactive and KCNK3 block inactive.
`CCOC(=O)N1CCN(Cc2cc(=O)oc3ccc4ccccc4c23)CC1` gave KCNQ1 inh inactive, KCNK9 block inactive, Kir21 block inactive, KCNQ1 act inactive, hERG protect inactive and KCNK3 block inactive.
Screening Cc1nc(NCC2CCCO2)c2oc3ccccc3c2n1 (stereo not given) returned KCNQ1 inh inactive, KCNK9 block inactive, Kir21 block inactive, KCNQ1 act inactive, hERG protect inactive and KCNK3 block inactive.
O=C(N/N=C\c1ccc(Cl)cc1Cl)c1sccc1-n1cccc1 was read as KCNQ1 inh inactive, KCNK9 block inactive, Kir21 block inactive, KCNQ1 act inactive, hERG protect inactive, KCNK3 block -9.4, KCNK3 inh conf 93 and KCNK3 uninduced inactive.
For Cc1cc(OCC(=O)N2CCc3ccccc3C2)c2c(-c3ccccc3)cc(=O)oc2c1 the results were KCNQ1 inh inactive, KCNK9 block inactive, Kir21 block inactive, KCNQ1 act inactive, hERG protect inactive, KCNK3 block -11, KCNK9 block conf inactive, Kir21 sel inactive, KCNK9 uninduced inactive, KCNK3 inh conf 99 and KCNK3 uninduced inactive.
For COCCNC(C(=O)Nc1cc(Cl)cc(Cl)c1)c1ccccc1 (stereo not given) the results were KCNQ1 inh inactive, KCNK9 block -12, Kir21 block inactive, KCNQ1 act inactive, hERG protect inactive, KCNK3 block -9.2, KCNK9 block conf 44%, Kir21 sel inactive, KCNK9 uninduced 40%, KCNK3 inh conf 103 and KCNK3 uninduced inactive.
`CCN(C(=S)NCc1ccccc1)c1cccc2ccccc12` gave KCNQ1 inh inactive, KCNK9 block -18, Kir21 block inactive, KCNQ1 act inactive, hERG protect inactive, KCNK3 block -13, KCNK9 block conf 64%, Kir21 sel inactive, KCNK9 uninduced 46%, KCNK3 inh conf 101 and KCNK3 uninduced inactive.
